From the RNAGym collection of RNA variant scans (doi:10.1038/nmeth.2970)

B1: NELF-E aptamer (parent)
chain: CCCAACGACUGCCGAGCGAGAUUACGCUUGAGCGCCCCACUGAGGAUGCCCACGGGCGAUUGGGGCACGG

Variants of: B1
Experiment: HiTS-RAP
Settings: with NELF-E (Drosophila)
Summary of the method: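 Aptamer DNA templates carrying a T7 promoter and ter site were sequenced on an Illumina GAIIx flowcell, then transcribed in situ by T7 RNA polymerase and halted by GST-Tus (30 minutes, 37°C). Clusters were imaged after 30-minute room-temperature equilibration with NELF-E-mOrange at 0.064 to 1000 nM in HEPES binding buffer, and only the first binding curve was used. Intensities were normalised to sequencing intensity and averaged per sequence. Kd came from weighted Hill fits, keeping fits with variance below 1,000,000.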
A4G U28C was tested, and the Kd was 9.05 nM.
A4G U28G gave a Kd of 6.58 nM.
Variant A4G U29A has a Kd of 5.44 nM.
A4G U29C was tested, and the Kd was 6.03 nM.
Work on A4G U29G yielded a Kd of 5.5 nM.
A4G U41A was tested, and the Kd was 73.6 nM.
A4G U41C gave a Kd of 73 nM.
Variant A4G U41G has a Kd of 5.56 nM.
For A4G U47A, the Kd was 12.3 nM.
Variant A4G U47G has a Kd of 7.07 nM.
In the case of A4G U60A, the Kd is reported as 10.6 nM.
For A4G U60C, the Kd was 9.89 nM.
For A4G U60G, the Kd was 6.94 nM.
In the case of A4G U61A, the Kd is reported as 37.8 nM.
A4G U61C was tested, and the Kd was 66.2 nM.
With A4G U61G the Kd was 9.81 nM.
For A4U, the Kd was 5.39 nM.
Work on A4U A5G yielded a Kd of 5.88 nM.
A4U A5U showed a Kd of 4.82 nM.
In the case of A4U A8G, the Kd is reported as 6.19 nM.
A4U A8U gave a Kd of 6.22 nM.
Variant A4U A15G has a Kd of 5.02 nM.
A4U A15U was tested, and the Kd was 6.22 nM.
With A4U A19G the Kd was 6.92 nM.
A4U A19U gave a Kd of 5.66 nM.
A4U A21G showed a Kd of 5.7 nM.
For A4U A21U, the Kd was 6.22 nM.
A4U A24G gave a Kd of 6.45 nM.
A4U A31G showed a Kd of 6.99 nM.
With A4U A31U the Kd was 7.69 nM.
In the case of A4U A39G, the Kd is reported as 10.9 nM.
Work on A4U A39U yielded a Kd of 31.1 nM.
A4U A43G was tested, and the Kd was 40 nM.
Variant A4U A46G has a Kd of 58.7 nM.
A4U A52G showed a Kd of 4.05 nM.
Work on A4U A52U yielded a Kd of 20.1 nM.
A4U A59G showed a Kd of 70.4 nM.
With A4U A67G the Kd was 5.89 nM.
In the case of A4U C6G, the Kd is reported as 5.99 nM.
With A4U C6U the Kd was 6.4 nM.
Work on A4U C9G yielded a Kd of 5.93 nM.
For A4U C9U, the Kd was 5.8 nM.
In the case of A4U C12G, the Kd is reported as 5.79 nM.
A4U C12U was tested, and the Kd was 5.44 nM.
With A4U C13A the Kd was 4.82 nM.
In the case of A4U C13G, the Kd is reported as 5.84 nM.
Work on A4U C13U yielded a Kd of 5.19 nM.
A4U C17G showed a Kd of 5.58 nM.
A4U C17U showed a Kd of 5.01 nM.
Work on A4U C25G yielded a Kd of 5.99 nM.
For A4U C25U, the Kd was 4.95 nM.
In the case of A4U C37A, the Kd is reported as 13 nM.
Work on A4U C37U yielded a Kd of 9.84 nM.
For A4U C38U, the Kd was 6.95 nM.
Work on A4U C50U yielded a Kd of 12.7 nM.
In the case of A4U C51U, the Kd is reported as 7.05 nM.
In the case of A4U C53U, the Kd is reported as 3.61 nM.
In the case of A4U C57U, the Kd is reported as 5.44 nM.
Work on A4U C66U yielded a Kd of 5.14 nM.
With A4U G7U the Kd was 6.61 nM.
For A4U G11A, the Kd was 4.95 nM.
A4U G11U gave a Kd of 6.41 nM.
A4U G14A was tested, and the Kd was 6 nM.
A4U G14U showed a Kd of 6.79 nM.
Work on A4U G16U yielded a Kd of 6.93 nM.
A4U G18A gave a Kd of 4.13 nM.
Variant A4U G20U has a Kd of 6.62 nM.
Variant A4U G26A has a Kd of 4.14 nM.
Work on A4U G26U yielded a Kd of 4.31 nM.
With A4U G30A the Kd was 3.77 nM.
In the case of A4U G32A, the Kd is reported as 5.67 nM.
For A4U G34A, the Kd was 6.2 nM.
A4U G55A showed a Kd of 8.55 nM.
For A4U G56A, the Kd was 10.8 nM.
For A4U G62A, the Kd was 13.5 nM.
For A4U G63A, the Kd was 13.6 nM.
A4U G63U showed a Kd of 11.1 nM.
In the case of A4U G64A, the Kd is reported as 10.1 nM.
In the case of A4U G65A, the Kd is reported as 5.54 nM.
Work on A4U G65U yielded a Kd of 6.16 nM.
Work on A4U U10A yielded a Kd of 4.41 nM.
With A4U U10C the Kd was 6.91 nM.
Work on A4U U10G yielded a Kd of 5.45 nM.
A4U U22C gave a Kd of 5.97 nM.
A4U U22G was tested, and the Kd was 5.86 nM.
In the case of A4U U23G, the Kd is reported as 6.29 nM.
A4U U28A gave a Kd of 5.47 nM.
Work on A4U U28C yielded a Kd of 7.47 nM.
A4U U29A was tested, and the Kd was 4.29 nM.
Work on A4U U29C yielded a Kd of 5.56 nM.
With A4U U29G the Kd was 5.91 nM.
In the case of A4U U41A, the Kd is reported as 86.3 nM.
Variant A4U U41C has a Kd of 66 nM.
A4U U41G gave a Kd of 6.46 nM.
A4U U47A was tested, and the Kd was 12.5 nM.
A4U U47G showed a Kd of 6.26 nM.
In the case of A4U U61A, the Kd is reported as 22.7 nM.
Variant A4U U61C has a Kd of 74.2 nM.
With A5C the Kd was 6.55 nM.
Variant A5C A8C has a Kd of 8.75 nM.
With A5C A8G the Kd was 6.78 nM.
Variant A5C A8U has a Kd of 8.29 nM.
A5C C6A gave a Kd of 7.97 nM.
A5C C6G gave a Kd of 5.97 nM.
In the case of A5C C9G, the Kd is reported as 7.82 nM.
With A5C C13G the Kd was 6.73 nM.
Variant A5C G7U has a Kd of 7.5 nM.
Work on A5C G14U yielded a Kd of 6.73 nM.
For A5C G16U, the Kd was 8.04 nM.
A5C U10G was tested, and the Kd was 6.68 nM.
A5C U22G was tested, and the Kd was 6.87 nM.
Variant A5C U23G has a Kd of 7.92 nM.
Work on A5C U29G yielded a Kd of 7.04 nM.
With A5C U41G the Kd was 7.61 nM.
In the case of A5G, the Kd is reported as 5.54 nM.
For A5G A8C, the Kd was 9.31 nM.
A5G A8G gave a Kd of 6.06 nM.
A5G A8U was tested, and the Kd was 6.29 nM.
A5G A15G gave a Kd of 6.77 nM.
A5G A15U showed a Kd of 7.04 nM.
For A5G A19G, the Kd was 5.88 nM.
With A5G A19U the Kd was 7.26 nM.
In the case of A5G A21G, the Kd is reported as 5.66 nM.
Variant A5G A21U has a Kd of 6.3 nM.
A5G A24G was tested, and the Kd was 6.27 nM.
For A5G A31G, the Kd was 7.69 nM.
In the case of A5G A31U, the Kd is reported as 5.74 nM.
For A5G A39C, the Kd was 22.3 nM.
A5G A39G gave a Kd of 13.2 nM.
With A5G A39U the Kd was 34.5 nM.
A5G A43G showed a Kd of 25.6 nM.
A5G A43U was tested, and the Kd was 33.6 nM.
Variant A5G A46G has a Kd of 15.3 nM.
A5G A46U gave a Kd of 90.8 nM.
Variant A5G A52G has a Kd of 4.26 nM.
A5G A52U was tested, and the Kd was 17 nM.
A5G A59G gave a Kd of 29.5 nM.
Work on A5G A59U yielded a Kd of 113 nM.
In the case of A5G A67G, the Kd is reported as 6.71 nM.
A5G A67U showed a Kd of 7.84 nM.
Variant A5G C6A has a Kd of 6.25 nM.
Variant A5G C6G has a Kd of 5.46 nM.
A5G C6U was tested, and the Kd was 5.92 nM.
With A5G C9G the Kd was 5.97 nM.
A5G C9U gave a Kd of 6.36 nM.
A5G C12A showed a Kd of 5.04 nM.
Variant A5G C12G has a Kd of 6.02 nM.
For A5G C12U, the Kd was 6.51 nM.
A5G C13A was tested, and the Kd was 5.36 nM.
In the case of A5G C13G, the Kd is reported as 5.6 nM.
Variant A5G C13U has a Kd of 5.63 nM.
For A5G C17G, the Kd was 5.22 nM.
A5G C17U showed a Kd of 6.29 nM.
Work on A5G C25G yielded a Kd of 6.52 nM.
A5G C27U was tested, and the Kd was 5.87 nM.
In the case of A5G C33U, the Kd is reported as 6.71 nM.
A5G C36U gave a Kd of 6.13 nM.
For A5G C37U, the Kd was 10.4 nM.
In the case of A5G C38U, the Kd is reported as 9.85 nM.
With A5G C40U the Kd was 60.2 nM.
A5G C50G showed a Kd of 6.45 nM.
With A5G C50U the Kd was 21.6 nM.
In the case of A5G C51U, the Kd is reported as 7.39 nM.
Work on A5G C53U yielded a Kd of 4.59 nM.
A5G C66U was tested, and the Kd was 6.42 nM.
A5G G7A gave a Kd of 6.52 nM.
For A5G G7U, the Kd was 6.59 nM.
